This is an account of results in ChEMBL document CHEMBL5096187, “Efficient Synthesis and Bioevaluation of Novel Dual Tubulin/Histone Deacetylase 3 Inhibitors as Potential Anticancer Agents” (J Med Chem, 2021).

One assay deals with HCT-116. Put plainly: Antiproliferative activity against human HCT-116 cells assessed as inhibition of cell viability measured for 48 hrs by microplate reader based MTT assay. The assay is classed as functional. Particulars: HCT-116, 48 h. An outline of the steps: (§1)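 Cells grown in RPMI-1640 with 10% FBS and seeded at 5000 cells/well. After overnight attachment, compound was added in medium with 0.1% DMSO for 48 h at 37 °C. Read-out was MTT for HCT-116, B16-F10 and A549, and CCK-8 for Jurkat (0.5 mg/mL, 4 h), with absorbance at 570 nm. IC50 from nonlinear regression; at least three independent experiments.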

The next assay concerns B16-F10. Briefly: Antiproliferative activity against mouse B16-F10 cells assessed as inhibition of cell viability measured for 48 hrs by microplate reader based MTT assay. The assay is classed as functional. Particulars: B16-F10, 48 h. The procedure, abridged:
as §1

The subject of a further assay is Jurkat. Briefly: Antiproliferative activity against human Jurkat cells assessed as inhibition of cell viability measured for 48 hrs by microplate reader based CCK-8 assay. The assay is classed as functional. On the technique in general: Formazan colour is commonly taken as a measure of viable cells.
The subject of the next assay is A549. Put plainly: Antiproliferative activity against human A549 cells assessed as inhibition of cell viability measured for 48 hrs by microplate reader based CCK-8 assay. The assay is classed as functional. Particulars: A549, 48 h.
The next assay concerns the target Histone deacetylase 1 (Homo sapiens, UniProt Q13547). Briefly: Inhibition of full length recombinant human HDAC1 (1 to 482 residues) expressed in Baculovirus system using Ac-Leu-Gly-Lys (Ac)-AMC as substrate pretreated for 5 mins followed by substrate addition and measured after 30 mins.
The target of another assay is Histone deacetylase 3 (Homo sapiens, UniProt O15379). Briefly: Inhibition of recombinant HDAC3 (unknown origin) using Ac-Leu-Gly-Lys (Ac)-AMC as substrate pretreated for 5 mins followed by substrate addition and measured after 30 mins.
Chain of Histone deacetylase 3 (O15379 whole entry): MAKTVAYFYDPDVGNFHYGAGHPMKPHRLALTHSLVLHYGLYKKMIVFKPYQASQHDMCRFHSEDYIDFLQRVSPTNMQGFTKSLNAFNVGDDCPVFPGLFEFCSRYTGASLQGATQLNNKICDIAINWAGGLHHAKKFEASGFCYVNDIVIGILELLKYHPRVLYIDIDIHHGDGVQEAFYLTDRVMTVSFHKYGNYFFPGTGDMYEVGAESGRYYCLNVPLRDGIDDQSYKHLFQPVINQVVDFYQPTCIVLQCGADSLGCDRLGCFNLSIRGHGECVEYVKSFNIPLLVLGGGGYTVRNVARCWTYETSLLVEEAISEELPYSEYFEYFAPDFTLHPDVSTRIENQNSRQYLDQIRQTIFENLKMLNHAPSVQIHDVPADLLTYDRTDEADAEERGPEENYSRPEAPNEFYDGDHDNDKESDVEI
Assay [1] has as its target T1, Protein deacetylase HDAC6 (Homo sapiens, UniProt Q9UBN7).
T1 sequence (Q9UBN7 whole entry): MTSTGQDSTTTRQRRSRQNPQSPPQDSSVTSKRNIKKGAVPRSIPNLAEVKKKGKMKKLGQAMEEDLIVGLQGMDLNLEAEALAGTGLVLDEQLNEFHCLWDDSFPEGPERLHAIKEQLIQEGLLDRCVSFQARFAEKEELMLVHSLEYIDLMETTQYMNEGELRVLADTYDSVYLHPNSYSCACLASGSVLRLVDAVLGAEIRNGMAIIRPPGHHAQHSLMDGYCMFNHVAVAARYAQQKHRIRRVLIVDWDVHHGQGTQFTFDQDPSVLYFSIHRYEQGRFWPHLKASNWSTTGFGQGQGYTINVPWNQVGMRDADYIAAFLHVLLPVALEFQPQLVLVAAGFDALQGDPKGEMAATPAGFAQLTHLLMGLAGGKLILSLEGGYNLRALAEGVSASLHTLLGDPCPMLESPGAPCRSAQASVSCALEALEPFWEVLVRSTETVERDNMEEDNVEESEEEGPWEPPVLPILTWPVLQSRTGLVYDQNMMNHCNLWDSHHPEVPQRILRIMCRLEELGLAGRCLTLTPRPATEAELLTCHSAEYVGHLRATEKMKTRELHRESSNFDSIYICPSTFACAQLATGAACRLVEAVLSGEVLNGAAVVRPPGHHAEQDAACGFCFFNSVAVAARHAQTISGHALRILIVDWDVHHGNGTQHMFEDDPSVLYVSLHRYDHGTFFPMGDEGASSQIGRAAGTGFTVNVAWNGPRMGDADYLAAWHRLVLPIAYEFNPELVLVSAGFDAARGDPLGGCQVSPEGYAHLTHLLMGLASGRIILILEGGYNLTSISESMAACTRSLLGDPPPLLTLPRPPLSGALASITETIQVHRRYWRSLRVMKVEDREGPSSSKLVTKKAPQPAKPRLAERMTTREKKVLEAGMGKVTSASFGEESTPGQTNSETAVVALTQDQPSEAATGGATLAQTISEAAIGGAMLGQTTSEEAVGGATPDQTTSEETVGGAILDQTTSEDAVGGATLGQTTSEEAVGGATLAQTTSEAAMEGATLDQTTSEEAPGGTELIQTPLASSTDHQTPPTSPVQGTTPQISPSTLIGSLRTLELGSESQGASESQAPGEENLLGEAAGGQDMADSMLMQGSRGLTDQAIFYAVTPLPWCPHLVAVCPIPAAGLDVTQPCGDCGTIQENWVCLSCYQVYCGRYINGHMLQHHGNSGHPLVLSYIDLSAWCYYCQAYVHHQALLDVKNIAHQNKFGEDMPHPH
Put plainly: Inhibition of full length N-terminal GST-tagged human recombinant HDAC6 (1 to 1215 residues) expressed in Baculovirus infected Sf9 cells using Ac-Leu-Gly-Lys (Ac)-AMC as substrate pretreated for 5 mins followed by substrate addition and measured after 30 mins. An outline of the steps:
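HDAC6 at 15 ng/well in Tris buffer pH 8.0 with MgCl2, BSA, NaCl and KCl. Ten 3-fold dilutions preincubated 5 min at room temperature, then 10 μM Ac-Leu-Gly-Lys(Ac)-AMC for 30 min at 37 °C. IC50 by normalized dose–response nonlinear fit; performed at least three times.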

The target in another assay is T2, Histone deacetylase 8 (Homo sapiens, UniProt Q9BY41).
T2 sequence (Q9BY41 whole entry): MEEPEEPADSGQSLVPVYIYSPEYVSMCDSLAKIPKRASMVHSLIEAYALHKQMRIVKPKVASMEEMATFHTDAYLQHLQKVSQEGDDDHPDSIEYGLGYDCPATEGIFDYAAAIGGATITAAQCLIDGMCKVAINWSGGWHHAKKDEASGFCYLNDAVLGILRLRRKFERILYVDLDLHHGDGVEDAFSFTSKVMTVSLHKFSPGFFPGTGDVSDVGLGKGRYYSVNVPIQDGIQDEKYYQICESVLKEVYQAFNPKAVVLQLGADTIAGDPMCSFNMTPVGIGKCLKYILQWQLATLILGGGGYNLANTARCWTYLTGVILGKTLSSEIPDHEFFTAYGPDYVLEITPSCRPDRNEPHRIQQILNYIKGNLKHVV
Briefly: Inhibition of full length C-terminal his-tagged human recombinant HDAC8 ([…]) expressed in baculovirus in Sf9 insect cells using Ac-Leu-Gly-Lys (Tfa)-AMC as substrate pretreated for 5 mins followed by substrate addition and measured after 30 mins.

The target in a further assay is Tubulin (Sus scrofa) (UniProt P02554+P02550). Put plainly: Inhibition of pig brain tubulin polymerization at 10 uM measured after 20 mins by spectrometric method relative to control. An outline of the steps: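 Pig brain tubulin was purified by three assembly/disassembly cycles and then phosphocellulose chromatography. Compound at 10 μM in PEM buffer with 1 mM GTP and 5% glycerol at 37 °C. Polymerization followed at 340 nm; inhibition taken at 20 min versus vehicle control.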
Chain of Tubulin (Sus scrofa) (P02550 whole entry, looked up): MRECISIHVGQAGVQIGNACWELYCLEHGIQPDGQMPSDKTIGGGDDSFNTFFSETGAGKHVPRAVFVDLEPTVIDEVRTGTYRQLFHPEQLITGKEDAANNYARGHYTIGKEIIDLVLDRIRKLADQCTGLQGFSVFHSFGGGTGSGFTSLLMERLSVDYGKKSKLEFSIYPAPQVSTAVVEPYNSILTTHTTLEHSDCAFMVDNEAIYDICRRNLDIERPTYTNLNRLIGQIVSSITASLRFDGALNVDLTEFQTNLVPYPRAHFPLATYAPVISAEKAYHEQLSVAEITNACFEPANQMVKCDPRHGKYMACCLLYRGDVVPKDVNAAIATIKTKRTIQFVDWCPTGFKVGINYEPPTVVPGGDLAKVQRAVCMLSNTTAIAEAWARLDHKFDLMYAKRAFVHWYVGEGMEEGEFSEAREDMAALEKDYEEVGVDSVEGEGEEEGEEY
Chain of Tubulin (Sus scrofa) (P02554 whole entry, looked up): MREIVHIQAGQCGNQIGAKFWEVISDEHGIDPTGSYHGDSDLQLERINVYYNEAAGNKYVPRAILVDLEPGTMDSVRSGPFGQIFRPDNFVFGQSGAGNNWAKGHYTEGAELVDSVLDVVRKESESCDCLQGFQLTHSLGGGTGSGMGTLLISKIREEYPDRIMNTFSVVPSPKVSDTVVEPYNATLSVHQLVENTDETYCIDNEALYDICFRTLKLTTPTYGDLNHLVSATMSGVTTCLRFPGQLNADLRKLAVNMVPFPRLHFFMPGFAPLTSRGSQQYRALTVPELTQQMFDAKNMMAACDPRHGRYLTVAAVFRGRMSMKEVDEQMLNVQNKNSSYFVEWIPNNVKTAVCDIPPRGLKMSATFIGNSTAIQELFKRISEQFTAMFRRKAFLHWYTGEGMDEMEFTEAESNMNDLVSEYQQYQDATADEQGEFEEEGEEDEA

Assay [2] has as its target T3, Protein deacetylase HDAC6 (Homo sapiens) (UniProt Q9UBN7).
T3 sequence (whole entry): T1 sequence (Q9UBN7 whole entry)
Briefly: Inhibition of recombinant HDAC6 (unknown origin) at 1 uM relative to control. The procedure, abridged: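 Single-point test at 1 μM against recombinant HDAC6 (15 ng/well) in 25 mM Tris pH 8.0, 1 mM MgCl₂, 0.1 mg/mL BSA, 137 mM NaCl, 2.7 mM KCl. Compound preincubated 5 min at room temperature, then Ac-Leu-Gly-Lys(Ac)-AMC 10 μM, 30 min at 37 °C. Trypsin/TSA developer 30 min. Fluorescence read at ex 350−360/em 450−460 nm.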

Chain of Histone deacetylase 1 (Q13547 whole entry, the tested form may be a part): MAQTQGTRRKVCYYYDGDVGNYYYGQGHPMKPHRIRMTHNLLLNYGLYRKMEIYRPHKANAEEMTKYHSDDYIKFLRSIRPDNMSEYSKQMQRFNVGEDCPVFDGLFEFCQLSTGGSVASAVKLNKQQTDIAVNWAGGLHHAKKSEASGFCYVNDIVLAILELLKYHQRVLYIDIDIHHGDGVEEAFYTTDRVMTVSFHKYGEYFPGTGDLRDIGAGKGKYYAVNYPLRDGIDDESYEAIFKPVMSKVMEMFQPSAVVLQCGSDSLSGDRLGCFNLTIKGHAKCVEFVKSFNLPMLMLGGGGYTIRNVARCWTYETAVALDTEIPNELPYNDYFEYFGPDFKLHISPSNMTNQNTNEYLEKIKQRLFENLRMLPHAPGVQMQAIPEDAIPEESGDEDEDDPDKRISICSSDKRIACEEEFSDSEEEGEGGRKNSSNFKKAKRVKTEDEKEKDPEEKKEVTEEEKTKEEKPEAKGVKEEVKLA

For orientation: IC50 means the concentration at which inhibition is half-maximal. Broadly, the inhibition is the percentage by which the read-out fell short of the control. As for `COc1cc(C(=O)c2csc(-c3ccc(/C=C/C(=O)Nc4ccccc4N)cc3)n2)cc(OC)c1OC`, the IC50 in the assay on HCT-116 was 790 nM; in the assay on B16-F10 it was 810 nM; with Jurkat it was 10 nM; in the assay with A549 it was more than 10 µM; at Histone deacetylase 1, 11 µM; on Histone deacetylase 3, 170 nM. The 50% inhibitory concentration (IC50) in [1] was found to be 22.5 µM; on Histone deacetylase 8, 3.11 µM. Besides, at Tubulin (Sus scrofa), the inhibition came to 30%.
In the case of `COc1cc(C(=O)c2csc(-c3ccc(NC(=O)c4ccc(C(=O)Nc5ccccc5N)cc4)cc3)n2)cc(OC)c1OC`, the IC50 came to 1420 nM with HCT-116; 4320 nM in the assay with B16-F10; 520 nM in the assay on Jurkat; 6.58 µM in the assay on A549; 10.5 µM at Histone deacetylase 1; 3460 nM on Histone deacetylase 3. Besides, the values for the IC50 (in assay [1]; at Histone deacetylase 8) were 36.3 µM and 2.08 µM, respectively.
As for `COc1cc(C(=O)c2csc(-c3ccc(OCc4ccc(C(=O)NO)cc4)cc3)n2)cc(OC)c1OC`, the IC50 with HCT-116 was determined as 2550 nM; in the assay on B16-F10 it was 2770 nM; in the assay on Jurkat it was 380 nM; with A549 it was 10 µM; at Histone deacetylase 1, 7.19 µM; on Histone deacetylase 3, 12600 nM. Moreover, the IC50 in [1] was 1.98 µM; on Histone deacetylase 8, 7.98 µM. Moreover, the inhibition in [2] was more than 50%.
In the case of `COc1cc(C(=O)c2csc(-c3ccc(NC(=O)CCC(=O)NO)cc3)n2)cc(OC)c1OC`, the half-maximal inhibitory concentration (IC50) in the assay on HCT-116 was determined as 2510 nM; with B16-F10, 920 nM; with Jurkat, 420 nM; in the assay with A549 it was 5.83 µM; on Histone deacetylase 1 it was 7.36 µM; at Histone deacetylase 3, 12300 nM. The results for the half-inhibitory concentration (IC50) (in [1]; on Histone deacetylase 8) were 1.86 µM and 5.14 µM, respectively. In assay [2], the inhibition was more than 50%.
As for `COc1cc(C(=O)c2csc(-c3ccc(NC(=O)CCCCCC(=O)Nc4ccccc4N)cc3)n2)cc(OC)c1OC`, the concentration for half-maximal inhibition (IC50) with HCT-116 is 670 nM; with B16-F10, more than 10000 nM; in the assay on Jurkat, 20 nM; in the assay on A549, 2.36 µM; at Histone deacetylase 1, 8.53 µM; at Histone deacetylase 3 it was 390 nM. In addition, the IC50 in assay [1] amounted to 27.3 µM; at Histone deacetylase 8, 8.5 µM. Also, the inhibition against Tubulin (Sus scrofa) came out at 24%.
Consider `COc1cc(C(=O)c2csc(-c3ccc(NC(=O)/C=C/C(=O)NO)cc3)n2)cc(OC)c1OC`, for which the half-inhibitory concentration (IC50) in the assay on HCT-116 was 2820 nM; with B16-F10 it was 1480 nM; in the assay on Jurkat, 500 nM; in the assay on A549, more than 10 µM; at Histone deacetylase 1, 17.5 µM; at Histone deacetylase 3, 13000 nM. Also, the IC50 in assay [1] was 1.05 µM; at Histone deacetylase 8 it was 3.9 µM. In addition, the inhibition in [2] was more than 50%.
Regarding `COc1cc(C(=O)c2csc(-c3ccc(OCCCCCCC(=O)Nc4ccccc4N)cc3)n2)cc(OC)c1OC`, the IC50 turned out to be 1910 nM with HCT-116; 1890 nM with B16-F10; 700 nM with Jurkat; 2.44 µM in the assay on A549; 7.49 µM at Histone deacetylase 1; 470 nM on Histone deacetylase 3. Moreover, the IC50 in [1] was found to be 27.1 µM; on Histone deacetylase 8, 7.49 µM. The inhibition on Tubulin (Sus scrofa) amounted to 18%.
Consider `COc1cc(C(=O)c2csc(-c3ccc(NC(=O)CC(=O)Nc4ccccc4N)cc3)n2)cc(OC)c1OC`, for which the IC50 in the assay on HCT-116 is 1010 nM; with B16-F10 it was more than 10000 nM; in the assay with Jurkat it was 60 nM; with A549, more than 10 µM; on Histone deacetylase 1, 4.07 µM; at Histone deacetylase 3, 360 nM. Further, the results for the concentration for half-maximal inhibition (IC50) (in assay [1]; on Histone deacetylase 8) were 21.1 µM and 12 µM, respectively. The compound further yielded an inhibition on Tubulin (Sus scrofa) of 65%.
Regarding `COc1cc(C(=O)c2csc(-c3ccc(NCCC(=O)Nc4ccccc4N)cc3)n2)cc(OC)c1OC`, the half-maximal inhibitory concentration (IC50) in the assay with HCT-116 was 600 nM; with B16-F10 it was 670 nM; in the assay with Jurkat, 30 nM; in the assay on A549 it was more than 10 µM; at Histone deacetylase 1, 10.7 µM; at Histone deacetylase 3 it was 380 nM. Also, the IC50 in assay [1] stood at 23.8 µM; at Histone deacetylase 8, 8.28 µM. This compound showed an inhibition at Tubulin (Sus scrofa) of 19%.
For the compound `COc1cc(C(=O)c2csc(-c3ccc(NC(=O)CCCCC(=O)Nc4ccccc4N)cc3)n2)cc(OC)c1OC`, the IC50 in the assay on HCT-116 is 440 nM; in the assay on B16-F10, 830 nM; in the assay on Jurkat, 20 nM; in the assay with A549, 1.54 µM; at Histone deacetylase 1, 8.12 µM; on Histone deacetylase 3, 180 nM. Also, the concentration for half-maximal inhibition (IC50) is 36.4 µM in [1] and 8.74 µM on Histone deacetylase 8. At Tubulin (Sus scrofa), this compound gave an inhibition of 28%.
In the case of `COc1cc(C(=O)c2csc(-c3ccc(NCC(=O)Nc4ccccc4N)cc3)n2)cc(OC)c1OC`, the half-inhibitory concentration (IC50) is 1640 nM with HCT-116; 2350 nM with B16-F10; 60 nM in the assay on Jurkat; 2.2 µM in the assay on A549; 9.8 µM at Histone deacetylase 1; 1760 nM at Histone deacetylase 3. In addition, the results for the IC50 (in assay [1]; at Histone deacetylase 8) were 27.1 µM and 9.11 µM, respectively.
Consider `COc1cc(C(=O)c2csc(-c3ccc(C#CCCC(=O)Nc4ccccc4N)cc3)n2)cc(OC)c1OC`, for which the half-inhibitory concentration (IC50) with HCT-116 was 2110 nM; with B16-F10, more than 10000 nM; in the assay on Jurkat, 260 nM; with A549, more than 10 µM; on Histone deacetylase 1, 9.77 µM; at Histone deacetylase 3 it was 1980 nM. Further, the results for the 50% inhibitory concentration (IC50) (in assay [1]; at Histone deacetylase 8) were 20.2 µM and 6.55 µM, respectively.
